≈ marks a conversion by molar mass, not a printed value. Calls of active or inactive are those of the source. The calls are words filed in the database; no cut-off is given here.
Assays:
Microbotryum violaceum = test: Antifungal activity against Microbotryum violaceum at 50 ug; assay type: functional, organism-based
Summary of the method: (§1)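 Agar diffusion assay against bacteria (Bacillus megaterium, Escherichia coli), fungi (Microbotryum violaceum, Eurotium repens, Mycotypha microsporum) and the green microalga Chlorella fusca.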

Escherichia coli = test: Antibacterial activity against Escherichia coli at 50 ug; assay type: functional, organism-based; summary of the method: as §1
[1] = test system: Aspergillus pseudoglaucus; test: Antifungal activity against Eurotium repens at 50 ug; assay type: functional, organism-based; summary of the method: as §1
Mycotypha microspora = test: Antifungal activity against Mycotypha microspora at 50 ug; assay type: functional, organism-based; summary of the method: as §1
[Chlorella] fusca = Antialgal activity against 'Chlorella' fusca at 50 ug; assay type: functional, organism-based; conditions: Scenedesmus fuscus; summary of the method: as §1
Priestia megaterium = test: Antibacterial activity against Bacillus megaterium at 50 ug; assay type: functional, organism-based; summary of the method: as §1
[2] = Cytotoxicity against human HM02 cells; assay type: functional
Summary of the method: (§2)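 Cytotoxicity run to NCI standards on the human tumour lines HM02 (stomach carcinoma), HepG2 (liver carcinoma) and Huh7 (liver carcinoma with mutated p53).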

Huh-7 = test: Cytotoxicity against human HuH7 cells; assay type: functional; summary of the method: as §2
HepG2 = test: Cytotoxicity against human HepG2 cells; assay type: functional; summary of the method: as §2

Compound	Activity (Microbotryum violaceum)	Activity (Escherichia coli)	Activity [1]	Activity (Mycotypha microspora)	Activity ([Chlorella] fusca)	Activity (Priestia megaterium)	GI50 [2] [µg/mL]	GI50 (Huh-7) [µg/mL]	GI50 (HepG2) [µg/mL]
COc1ccc(Cc2[nH]c(=N)n(C)c2Cc2cc(O)c(OC)c(O)c2)cc1	inactive	inactive	inactive	inactive	inactive	inactive	–	–	–
COc1ccc(Cc2[nH]c(=N)n(C)c2Cc2ccc(O)cc2)cc1	inactive	inactive	inactive	inactive	inactive	inactive	–	–	–
COc1ccc(Cc2cn(Cc3ccc(O)cc3)c(=N)n2C)cc1	inactive	inactive	inactive	inactive	inactive	inactive	–	–	–
COc1ccc(Cn2cc(Cc3ccc(OC)c(OC)c3)nc2/N=C2/NC(=O)N(C)C2=O)cc1 [ISONAAMIDINE E]	inactive	inactive	inactive	inactive	inactive	inactive	7 (≈ 15.1 µM)	1.3 (≈ 2.8 µM)	7 (≈ 15.1 µM)
COc1ccc(Cn2cc(Cc3ccc(OC)c(OC)c3)nc2N)cc1 [ISONAAMINE C]	inactive	inactive	inactive	inactive	inactive	inactive	5.3 (≈ 15 µM)	2.1 (≈ 5.94 µM)	2.2 (≈ 6.22 µM)

Source: ChEMBL document CHEMBL1150617, “New and biologically active imidazole alkaloids from two sponges of the genus Leucetta” (2002)
